Measured values taken from ChEMBL document CHEMBL1795297, “Design, synthesis and molecular docking studies of novel triazole as antifungal agent” (2011).
In brackets after ≈: the same amount, converted by molar mass.

How the values were obtained:
Format in all cases: functional
[1] = system: Aspergillus fumigatus; assay: Antifungal activity against Aspergillus fumigatus clinical isolate by micro-broth dilution method
Outline: (§1)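 Clinical isolate. MIC by broth microdilution following the NCCLS M27-A2 reference method for yeasts. Compounds were dissolved in DMSO, serially diluted in growth medium, inoculated and incubated at 35 °C. MIC80 is the first well with about 80% less growth than the drug-free well. Each test was run three times and the mean of replicates reported.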

[2] = system: Candida albicans; assay: Antifungal activity against Candida albicans ATCC Y0109 after 24 hrs by micro-broth dilution method; conditions: ATCC Y0109, 24 h
Outline: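 ATCC quality-control strain, tested in every assay. NCCLS M27-A2 broth microdilution. Compounds were dissolved in DMSO, serially diluted in growth medium, inoculated and incubated at 35 °C, with growth read at 24 h. MIC80 is the first well with about 80% growth reduction relative to the drug-free control. Each test was run three times and the mean of replicates taken.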

[3] = system: Cryptococcus neoformans; assay: Antifungal activity against Cryptococcus neoformans ATCC BLS108 after 72 hrs by micro-broth dilution method; conditions: ATCC BLS108, 72 h
Outline: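 Quality-control ATCC strain included in each assay. Microbroth dilution per NCCLS M27-A2. DMSO-dissolved compounds were serially diluted in growth medium, inoculated and held at 35 °C, with MIC read at 72 h. MIC80 is the first well showing about 80% growth reduction versus the drug-free well. Tests were done in triplicate and the mean reported.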

[4] = system: Candida tropicalis; assay: Antifungal activity against Candida tropicalis clinical isolate by micro-broth dilution method; outline: as §1
[5] = system: Candida parapsilosis; assay: Antifungal activity against Candida parapsilosis clinical isolate by micro-broth dilution method; conditions: Lodderomyces parapsilosis; outline: as §1
[6] = system: Trichophyton rubrum; assay: Antifungal activity against Trichophyton rubrum clinical isolate by micro-broth dilution method; outline: as §1
[7] = system: Nannizzia gypsea; assay: Antifungal activity against Microsporum gypseum clinical isolate by micro-broth dilution method; outline: as §1
[8] = Antifungal activity against Fonsecaea compacta clinical isolate by micro-broth dilution method; outline: as §1

SMILES	MIC80 [1]	MIC80 [2]	MIC80 [3]	MIC80 [4]	MIC80 [5]	MIC80 [6]	MIC80 [7]	MIC80 [8]
O=C(/C=C/c1ccc(Cl)c(Cl)c1)Nc1ccc(N2CCN(CC(O)(Cn3cncn3)c3ccc(F)cc3F)CC2)c(C(F)(F)F)c1 (configuration not stated)	4 µg/mL (≈ 5.87 µM)	0.25 µg/mL (≈ 0.367 µM)	0.25 µg/mL (≈ 0.367 µM)	–	–	–	–	–
O=C(/C=C/c1cccc([N+](=O)[O-])c1)Nc1ccc(N2CCN(CC(O)(Cn3cncn3)c3ccc(F)cc3F)CC2)c(C(F)(F)F)c1 (configuration not stated)	4 µg/mL (≈ 6.08 µM)	0.25 µg/mL (≈ 0.38 µM)	0.0625 µg/mL (≈ 0.095 µM)	–	–	–	–	–
O=C(/C=C/c1cccc(Cl)c1)Nc1ccc(N2CCN(CC(O)(Cn3cncn3)c3ccc(F)cc3F)CC2)c(C(F)(F)F)c1 (configuration not stated)	4 µg/mL (≈ 6.18 µM)	0.25 µg/mL (≈ 0.386 µM)	0.25 µg/mL (≈ 0.386 µM)	–	–	–	–	–
O=C(/C=C/c1ccc(F)cc1)Nc1ccc(N2CCN(CC(O)(Cn3cncn3)c3ccc(F)cc3F)CC2)c(C(F)(F)F)c1 (configuration not stated)	4 µg/mL (≈ 6.34 µM)	0.0156 µg/mL (≈ 0.0247 µM)	0.25 µg/mL (≈ 0.396 µM)	–	–	–	–	–
N#Cc1cccc(/C=C/C(=O)Nc2ccc(N3CCN(CC(O)(Cn4cncn4)c4ccc(F)cc4F)CC3)c(C(F)(F)F)c2)c1 (configuration not stated)	4 µg/mL (≈ 6.27 µM)	0.25 µg/mL (≈ 0.392 µM)	0.25 µg/mL (≈ 0.392 µM)	–	–	–	–	–
CCCCCCCC(=O)Nc1ccc(N2CCN(CC(O)(Cn3cncn3)c3ccc(F)cc3F)CC2)c(C(F)(F)F)c1 (configuration not stated)	> 64 µg/mL	0.25 µg/mL (≈ 0.411 µM)	16 µg/mL (≈ 26.3 µM)	16 µg/mL (≈ 26.3 µM)	4 µg/mL (≈ 6.57 µM)	4 µg/mL (≈ 6.57 µM)	0.25 µg/mL (≈ 0.411 µM)	4 µg/mL (≈ 6.57 µM)
OC(Cn1cncn1)(Cn1cncn1)c1ccc(F)cc1F [FLUCONAZOLE]	64 µg/mL (≈ 209 µM)	4 µg/mL (≈ 13.1 µM)	1 µg/mL (≈ 3.27 µM)	1 µg/mL (≈ 3.27 µM)	1 µg/mL (≈ 3.27 µM)	0.25 µg/mL (≈ 0.816 µM)	0.25 µg/mL (≈ 0.816 µM)	16 µg/mL (≈ 52.2 µM)
CC(=O)Nc1ccc(N2CCN(CC(O)(Cn3cncn3)c3ccc(F)cc3F)CC2)c(C(F)(F)F)c1 (configuration not stated)	> 64 µg/mL	0.0625 µg/mL (≈ 0.119 µM)	0.25 µg/mL (≈ 0.477 µM)	0.25 µg/mL (≈ 0.477 µM)	0.25 µg/mL (≈ 0.477 µM)	1 µg/mL (≈ 1.91 µM)	1 µg/mL (≈ 1.91 µM)	1 µg/mL (≈ 1.91 µM)
COc1cccc(OC)c1/C=C/C(=O)Nc1ccc(N2CCN(CC(O)(Cn3cncn3)c3ccc(F)cc3F)CC2)c(C(F)(F)F)c1 (configuration not stated)	> 64 µg/mL	0.25 µg/mL (≈ 0.372 µM)	1 µg/mL (≈ 1.49 µM)	–	–	–	–	–
O=C(/C=C/c1cccc(F)c1)Nc1ccc(N2CCN(CC(O)(Cn3cncn3)c3ccc(F)cc3F)CC2)c(C(F)(F)F)c1 (configuration not stated)	16 µg/mL (≈ 25.4 µM)	0.25 µg/mL (≈ 0.396 µM)	0.25 µg/mL (≈ 0.396 µM)	–	–	–	–	–
O=C(/C=C/c1ccccc1[N+](=O)[O-])Nc1ccc(N2CCN(CC(O)(Cn3cncn3)c3ccc(F)cc3F)CC2)c(C(F)(F)F)c1 (configuration not stated)	> 64 µg/mL	0.25 µg/mL (≈ 0.38 µM)	0.25 µg/mL (≈ 0.38 µM)	–	–	–	–	–
CCC(C)n1ncn(-c2ccc(N3CCN(c4ccc(OCC5COC(Cn6cncn6)(c6ccc(Cl)cc6Cl)O5)cc4)CC3)cc2)c1=O (configuration not stated) [ITRACONAZOLE]	1 µg/mL (≈ 1.42 µM)	1 µg/mL (≈ 1.42 µM)	1 µg/mL (≈ 1.42 µM)	0.25 µg/mL (≈ 0.354 µM)	0.25 µg/mL (≈ 0.354 µM)	0.0156 µg/mL (≈ 0.0221 µM)	0.0156 µg/mL (≈ 0.0221 µM)	0.25 µg/mL (≈ 0.354 µM)
CCC(=O)Nc1ccc(N2CCN(CC(O)(Cn3cncn3)c3ccc(F)cc3F)CC2)c(C(F)(F)F)c1 (configuration not stated)	16 µg/mL (≈ 29.7 µM)	0.25 µg/mL (≈ 0.464 µM)	1 µg/mL (≈ 1.86 µM)	0.25 µg/mL (≈ 0.464 µM)	1 µg/mL (≈ 1.86 µM)	1 µg/mL (≈ 1.86 µM)	1 µg/mL (≈ 1.86 µM)	4 µg/mL (≈ 7.43 µM)
CC(C)C(=O)Nc1ccc(N2CCN(CC(O)(Cn3cncn3)c3ccc(F)cc3F)CC2)c(C(F)(F)F)c1 (configuration not stated)	64 µg/mL (≈ 116 µM)	0.25 µg/mL (≈ 0.452 µM)	1 µg/mL (≈ 1.81 µM)	1 µg/mL (≈ 1.81 µM)	0.25 µg/mL (≈ 0.452 µM)	1 µg/mL (≈ 1.81 µM)	1 µg/mL (≈ 1.81 µM)	4 µg/mL (≈ 7.24 µM)
O=C(/C=C/c1ccccc1F)Nc1ccc(N2CCN(CC(O)(Cn3cncn3)c3ccc(F)cc3F)CC2)c(C(F)(F)F)c1 (configuration not stated)	4 µg/mL (≈ 6.34 µM)	0.0625 µg/mL (≈ 0.0991 µM)	0.25 µg/mL (≈ 0.396 µM)	–	–	–	–	–
O=C(/C=C/c1cccc(Br)c1)Nc1ccc(N2CCN(CC(O)(Cn3cncn3)c3ccc(F)cc3F)CC2)c(C(F)(F)F)c1 (configuration not stated)	1 µg/mL (≈ 1.45 µM)	0.25 µg/mL (≈ 0.362 µM)	0.25 µg/mL (≈ 0.362 µM)	–	–	–	–	–
O=C(Nc1ccc(N2CCN(CC(O)(Cn3cncn3)c3ccc(F)cc3F)CC2)c(C(F)(F)F)c1)c1cccnc1 (configuration not stated)	4 µg/mL (≈ 6.81 µM)	0.0625 µg/mL (≈ 0.106 µM)	0.25 µg/mL (≈ 0.425 µM)	–	–	–	–	–
O=C(Nc1ccc(N2CCN(CC(O)(Cn3cncn3)c3ccc(F)cc3F)CC2)c(C(F)(F)F)c1)c1ccco1 (configuration not stated)	1 µg/mL (≈ 1.73 µM)	0.0625 µg/mL (≈ 0.108 µM)	0.25 µg/mL (≈ 0.434 µM)	–	–	–	–	–
O=C(Nc1ccc(N2CCN(CC(O)(Cn3cncn3)c3ccc(F)cc3F)CC2)c(C(F)(F)F)c1)c1ccccc1 (configuration not stated)	4 µg/mL (≈ 6.82 µM)	1 µg/mL (≈ 1.7 µM)	0.25 µg/mL (≈ 0.426 µM)	1 µg/mL (≈ 1.7 µM)	0.25 µg/mL (≈ 0.426 µM)	1 µg/mL (≈ 1.7 µM)	1 µg/mL (≈ 1.7 µM)	4 µg/mL (≈ 6.82 µM)
